Reference: ChEMBL document CHEMBL1145430, “Synthesis and simple 18F-labeling of 3-fluoro-5-(2-(2-(fluoromethyl)thiazol-4-yl)ethynyl)benzonitrile as a high affinity radioligand for imaging monkey brain metabotropic glutamate subtype-5 receptors with positron emission tomography” (J Med Chem, 2007)
One block for each compound: values may come before it.

Key:
[1] = molecular target: Sodium-dependent noradrenaline transporter (Homo sapiens, UniProt P23975); test: Displacement of [3H]nisoxitine from NET
[2] = molecular target: 5-hydroxytryptamine receptor 7 (Homo sapiens, UniProt P34969); test: Displacement of [3H]LSD from 5HT7 receptor
[3] = molecular target: Sodium-dependent dopamine transporter (Homo sapiens, UniProt Q01959); test: Displacement of [3H]WIN-35428 from DAT
[4] = molecular target: Alpha-2A adrenergic receptor (Homo sapiens, UniProt P08913); test: Displacement of [3H][…] from adrenergic alpha2A receptor
D(3) dopamine receptor = D(3) dopamine receptor (Homo sapiens, UniProt P35462); test: Displacement of [3H]N-methylspiperone from dopamine D3 receptor
[5] = molecular target: Muscarinic acetylcholine receptor M5 (Homo sapiens, UniProt P08912); test: Displacement of [3H]QNB from muscarinic M5 receptor
[6] = molecular target: Muscarinic acetylcholine receptor M1 (Homo sapiens, UniProt P11229); test: Displacement of [3H]QNB from muscarinic M1 receptor
[7] = molecular target: Alpha-2B adrenergic receptor (Homo sapiens, UniProt P18089); test: Displacement of [3H][…] from adrenergic alpha-2B receptor
Chain of Alpha-2B adrenergic receptor (P18089 whole entry): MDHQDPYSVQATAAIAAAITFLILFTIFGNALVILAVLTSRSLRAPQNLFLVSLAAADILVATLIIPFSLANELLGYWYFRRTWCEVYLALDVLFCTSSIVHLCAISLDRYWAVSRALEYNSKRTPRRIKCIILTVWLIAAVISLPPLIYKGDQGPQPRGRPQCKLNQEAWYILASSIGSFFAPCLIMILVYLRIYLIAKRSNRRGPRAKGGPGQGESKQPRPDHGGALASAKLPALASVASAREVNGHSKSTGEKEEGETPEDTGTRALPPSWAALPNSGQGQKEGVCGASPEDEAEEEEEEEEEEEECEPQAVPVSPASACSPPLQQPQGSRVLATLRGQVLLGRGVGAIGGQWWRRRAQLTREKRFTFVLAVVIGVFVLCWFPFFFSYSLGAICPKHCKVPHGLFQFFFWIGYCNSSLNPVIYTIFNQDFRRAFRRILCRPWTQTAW

D(4) dopamine receptor = D(4) dopamine receptor (Homo sapiens, UniProt P21917); test: Displacement of [3H]N-methylspiperone from dopamine D4 receptor
Chain of D(4) dopamine receptor (P21917 whole entry): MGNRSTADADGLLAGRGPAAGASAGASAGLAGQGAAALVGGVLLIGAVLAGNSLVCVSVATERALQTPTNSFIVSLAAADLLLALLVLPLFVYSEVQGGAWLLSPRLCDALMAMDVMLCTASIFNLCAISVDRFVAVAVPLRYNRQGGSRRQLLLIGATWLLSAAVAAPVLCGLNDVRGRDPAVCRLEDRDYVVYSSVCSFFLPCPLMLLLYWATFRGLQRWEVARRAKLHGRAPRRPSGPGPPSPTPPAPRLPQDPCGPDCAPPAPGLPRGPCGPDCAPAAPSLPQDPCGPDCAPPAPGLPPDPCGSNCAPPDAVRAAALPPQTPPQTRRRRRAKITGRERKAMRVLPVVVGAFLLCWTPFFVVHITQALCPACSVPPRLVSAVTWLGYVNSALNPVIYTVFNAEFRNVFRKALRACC

[8] = molecular target: Delta-type opioid receptor (Homo sapiens, UniProt P41143); test: Displacement of [3H]DADLE from delta opioid receptor
[9] = molecular target: 5-hydroxytryptamine receptor 1A (Homo sapiens, UniProt P08908); test: Displacement of [3H]8-OH-DPAT from 5HT1A receptor
[10] = molecular target: 5-hydroxytryptamine receptor 1E (Homo sapiens, UniProt P28566); test: Displacement of [3H]5-HT from 5HT1E receptor
[11] = molecular target: 5-hydroxytryptamine receptor 5A (Homo sapiens, UniProt P47898); test: Displacement of [3H]LSD from 5HT5A receptor
D(2) dopamine receptor = D(2) dopamine receptor (Homo sapiens, UniProt P14416); test: Displacement of [3H]N-methylspiperone from dopamine D2 receptor
[12] = Displacement of [3H]MK-801 from NMDA receptor; set-up: species or system Homo sapiens
[13] = molecular target: Metabotropic glutamate receptor 2 (Homo sapiens, UniProt Q14416); test: Binding affinity at mGluR2
[14] = molecular target: Sodium-dependent serotonin transporter (Homo sapiens, UniProt P31645); test: Displacement of [3H]citalopram from SERT
[15] = molecular target: Alpha-2C adrenergic receptor (Homo sapiens, UniProt P18825); test: Displacement of [3H][…] from adrenergic alpha-2C receptor
[16] = molecular target: Alpha-1A adrenergic receptor (Homo sapiens, UniProt P35348); test: Displacement of [3H]prazosin from adrenergic alpha-1A receptor
Chain of Alpha-1A adrenergic receptor (P35348 whole entry): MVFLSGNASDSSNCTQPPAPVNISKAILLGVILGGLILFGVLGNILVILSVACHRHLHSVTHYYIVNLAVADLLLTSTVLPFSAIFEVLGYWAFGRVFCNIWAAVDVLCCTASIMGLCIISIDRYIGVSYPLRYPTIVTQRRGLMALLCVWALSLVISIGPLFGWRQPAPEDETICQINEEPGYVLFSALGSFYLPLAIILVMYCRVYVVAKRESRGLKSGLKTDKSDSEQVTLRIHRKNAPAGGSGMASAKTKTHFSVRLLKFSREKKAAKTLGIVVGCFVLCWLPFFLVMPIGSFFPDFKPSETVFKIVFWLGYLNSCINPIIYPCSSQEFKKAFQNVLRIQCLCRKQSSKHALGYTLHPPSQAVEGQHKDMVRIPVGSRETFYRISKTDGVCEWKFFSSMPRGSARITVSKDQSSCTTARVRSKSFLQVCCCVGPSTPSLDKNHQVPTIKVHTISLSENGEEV

[17] = molecular target: 5-hydroxytryptamine receptor 2C (Homo sapiens, UniProt P28335); test: Displacement of [3H]mesulergine from 5HT2C receptor
Histamine H4 receptor = Histamine H4 receptor (Homo sapiens, UniProt Q9H3N8); test: Binding affinity to histamine H4 receptor
[18] = molecular target: 5-hydroxytryptamine receptor 1B (Homo sapiens, UniProt P28222); test: Displacement of [3H]GR-125743 from 5HT1B receptor
D(1A) dopamine receptor = D(1A) dopamine receptor (Homo sapiens, UniProt P21728); test: Displacement of [3H]SCH-23390 from dopamine D1 receptor
[19] = molecular target: Metabotropic glutamate receptor 4 (Homo sapiens, UniProt Q14833); test: Binding affinity at mGluR4
[20] = molecular target: Muscarinic acetylcholine receptor M4 (Homo sapiens, UniProt P08173); test: Displacement of [3H]QNB from muscarinic M4 receptor
[21] = molecular target: 5-hydroxytryptamine receptor 1D (Homo sapiens, UniProt P28221); test: Displacement of [3H]GR-125743 from 5HT1D receptor
Histamine H1 receptor = Histamine H1 receptor (Homo sapiens, UniProt P35367); test: Binding affinity to histamine H1 receptor
[22] = molecular target: 5-hydroxytryptamine receptor 6 (Homo sapiens, UniProt P50406); test: Displacement of [3H]LSD from 5HT6 receptor
[23] = molecular target: Metabotropic glutamate receptor 5 (Rattus norvegicus, UniProt P31424); test: Displacement of […] from mGluR5 in rat brain membrane; format: cell membranes
Chain of Metabotropic glutamate receptor 5 (P31424 whole entry): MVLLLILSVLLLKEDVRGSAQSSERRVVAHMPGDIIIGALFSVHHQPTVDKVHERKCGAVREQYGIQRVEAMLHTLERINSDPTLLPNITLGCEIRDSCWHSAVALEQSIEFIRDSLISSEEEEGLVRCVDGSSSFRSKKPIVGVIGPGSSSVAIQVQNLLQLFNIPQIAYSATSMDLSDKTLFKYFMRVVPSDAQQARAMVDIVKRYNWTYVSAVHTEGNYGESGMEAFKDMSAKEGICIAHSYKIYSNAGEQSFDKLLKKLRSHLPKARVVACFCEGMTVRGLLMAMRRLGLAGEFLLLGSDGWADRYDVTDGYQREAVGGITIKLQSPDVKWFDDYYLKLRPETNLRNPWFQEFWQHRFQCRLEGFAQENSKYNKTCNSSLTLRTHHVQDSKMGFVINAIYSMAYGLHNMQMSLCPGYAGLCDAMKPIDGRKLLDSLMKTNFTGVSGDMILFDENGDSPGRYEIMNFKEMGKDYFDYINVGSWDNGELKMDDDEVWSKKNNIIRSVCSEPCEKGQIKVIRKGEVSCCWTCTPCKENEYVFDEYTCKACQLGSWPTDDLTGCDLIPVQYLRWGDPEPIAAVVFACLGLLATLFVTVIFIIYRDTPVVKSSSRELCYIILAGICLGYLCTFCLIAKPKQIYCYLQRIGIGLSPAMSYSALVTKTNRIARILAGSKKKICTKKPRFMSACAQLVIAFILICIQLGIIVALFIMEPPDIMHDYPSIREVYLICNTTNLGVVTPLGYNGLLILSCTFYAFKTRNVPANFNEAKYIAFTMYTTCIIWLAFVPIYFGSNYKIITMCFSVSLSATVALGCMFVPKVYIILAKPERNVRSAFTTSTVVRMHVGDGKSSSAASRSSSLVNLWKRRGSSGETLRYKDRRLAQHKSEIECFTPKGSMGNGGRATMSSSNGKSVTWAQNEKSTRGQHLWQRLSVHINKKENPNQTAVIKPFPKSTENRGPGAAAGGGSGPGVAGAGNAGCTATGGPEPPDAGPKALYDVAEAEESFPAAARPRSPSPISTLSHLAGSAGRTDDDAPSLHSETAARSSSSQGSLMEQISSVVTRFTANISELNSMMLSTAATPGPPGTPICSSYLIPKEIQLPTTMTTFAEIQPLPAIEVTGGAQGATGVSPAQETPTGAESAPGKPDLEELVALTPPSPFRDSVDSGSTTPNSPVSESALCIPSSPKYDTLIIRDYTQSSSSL
Method in brief: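 Competition binding against [³H]MPEPy in rat whole-brain membranes (minus cerebellum and brainstem), homogenized in 50 mM Tris-HCl/saline pH 7.5, pelleted at 39 800 g. Membranes 5 mg/800 µL final. Competitor from 10 mM ethanol stock, final 0.01 nM to 1 mM. Incubated 1 h at 22 °C, filtered on PEI-soaked GF/B, washed with cold saline, scintillation counted. Three determinations.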

[24] = molecular target: Sigma non-opioid intracellular receptor 1 (Homo sapiens, UniProt Q99720); test: Binding affinity to sigma1 receptor
Mu-type opioid receptor = Mu-type opioid receptor (Homo sapiens, UniProt P35372); test: Displacement of [3H]diprenorphine from mu opioid receptor
[25] = molecular target: Kappa-type opioid receptor (Homo sapiens, UniProt P41145); test: Displacement of [3H]bremazocine from kappa opioid receptor
[26] = molecular target: 5-hydroxytryptamine receptor 2B (Homo sapiens, UniProt P41595); test: Displacement of [3H]LSD from 5HT2B receptor
[27] = molecular target: Metabotropic glutamate receptor 8 (Homo sapiens, UniProt O00222); test: Binding affinity at mGluR8
[28] = Lipophilicity, log D of the compound; format: physicochemical; settings: octanol/water
Method in brief: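 Partition of the [18F]-labeled radioligand between n-octanol and sodium phosphate buffer (0.15 M, pH 7.4) was measured, following a general method described earlier.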

[29] = molecular target: 5-hydroxytryptamine receptor 2A (Homo sapiens, UniProt P28223); test: Displacement of [3H]ketanserin from 5HT2A receptor
Chain of 5-hydroxytryptamine receptor 2A (P28223 whole entry): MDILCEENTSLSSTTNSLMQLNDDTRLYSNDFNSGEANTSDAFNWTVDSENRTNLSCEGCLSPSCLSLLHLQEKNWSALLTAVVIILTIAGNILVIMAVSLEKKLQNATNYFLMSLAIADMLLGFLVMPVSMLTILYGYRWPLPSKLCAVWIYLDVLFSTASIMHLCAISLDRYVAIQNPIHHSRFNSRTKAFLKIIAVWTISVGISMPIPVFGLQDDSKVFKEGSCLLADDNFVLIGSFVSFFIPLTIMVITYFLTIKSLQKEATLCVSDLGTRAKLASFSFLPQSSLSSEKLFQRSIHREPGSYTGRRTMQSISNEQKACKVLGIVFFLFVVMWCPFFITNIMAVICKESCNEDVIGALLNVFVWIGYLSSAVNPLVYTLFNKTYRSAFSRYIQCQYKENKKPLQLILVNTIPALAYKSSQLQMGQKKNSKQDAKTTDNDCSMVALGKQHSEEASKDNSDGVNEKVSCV

[30] = molecular target: Alpha-1B adrenergic receptor (Homo sapiens, UniProt P35368); test: Displacement of [3H]prazosin from adrenergic alpha-1B receptor
[31] = molecular target: Metabotropic glutamate receptor 1 (Homo sapiens, UniProt Q13255); test: Binding affinity at mGluR1
[32] = molecular target: Serotonin 3 (5-HT3) receptor; test: Displacement of [3H]zacopride from 5HT3 receptor; format: protein-complex assay, Homo sapiens
[33] = molecular target: Metabotropic glutamate receptor 6 (Homo sapiens, UniProt O15303); test: Binding affinity at mGluR6
Histamine H2 receptor = Histamine H2 receptor (Homo sapiens, UniProt P25021); test: Binding affinity to from histamine H2 receptor
Chain of Histamine H2 receptor (P25021 whole entry): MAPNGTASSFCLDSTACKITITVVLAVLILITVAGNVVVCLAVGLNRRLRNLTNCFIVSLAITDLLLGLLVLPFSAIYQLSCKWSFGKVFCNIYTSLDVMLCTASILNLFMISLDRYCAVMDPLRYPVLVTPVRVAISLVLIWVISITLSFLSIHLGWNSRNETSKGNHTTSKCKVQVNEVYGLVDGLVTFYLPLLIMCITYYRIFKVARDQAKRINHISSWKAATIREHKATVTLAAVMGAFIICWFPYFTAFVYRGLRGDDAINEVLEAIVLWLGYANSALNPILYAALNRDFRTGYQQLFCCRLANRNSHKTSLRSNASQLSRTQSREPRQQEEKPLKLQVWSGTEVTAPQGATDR

[34] = molecular target: Muscarinic acetylcholine receptor M3 (Homo sapiens, UniProt P20309); test: Displacement of [3H]QNB from muscarinic M3 receptor
Chain of Muscarinic acetylcholine receptor M3 (P20309 whole entry): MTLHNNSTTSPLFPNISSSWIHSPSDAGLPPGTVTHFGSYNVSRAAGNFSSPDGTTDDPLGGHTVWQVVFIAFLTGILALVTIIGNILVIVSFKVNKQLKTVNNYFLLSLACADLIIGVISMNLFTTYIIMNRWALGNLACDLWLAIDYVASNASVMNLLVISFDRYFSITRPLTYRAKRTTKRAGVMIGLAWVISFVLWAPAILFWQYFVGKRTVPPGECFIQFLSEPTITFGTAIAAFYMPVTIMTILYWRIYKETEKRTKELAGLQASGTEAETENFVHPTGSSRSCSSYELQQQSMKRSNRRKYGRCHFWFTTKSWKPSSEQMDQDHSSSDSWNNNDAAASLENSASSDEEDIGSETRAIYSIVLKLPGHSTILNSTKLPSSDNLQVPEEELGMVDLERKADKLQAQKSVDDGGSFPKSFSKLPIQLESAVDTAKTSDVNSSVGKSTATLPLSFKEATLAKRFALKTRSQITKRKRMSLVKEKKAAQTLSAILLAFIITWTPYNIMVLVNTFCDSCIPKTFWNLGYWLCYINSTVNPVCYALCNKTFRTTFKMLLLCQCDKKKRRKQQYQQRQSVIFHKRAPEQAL

[35] = molecular target: Beta-2 adrenergic receptor (Homo sapiens, UniProt P07550); test: Displacement of [125I]pindolol from adrenergic beta-2 receptor
Chain of Beta-2 adrenergic receptor (P07550 whole entry): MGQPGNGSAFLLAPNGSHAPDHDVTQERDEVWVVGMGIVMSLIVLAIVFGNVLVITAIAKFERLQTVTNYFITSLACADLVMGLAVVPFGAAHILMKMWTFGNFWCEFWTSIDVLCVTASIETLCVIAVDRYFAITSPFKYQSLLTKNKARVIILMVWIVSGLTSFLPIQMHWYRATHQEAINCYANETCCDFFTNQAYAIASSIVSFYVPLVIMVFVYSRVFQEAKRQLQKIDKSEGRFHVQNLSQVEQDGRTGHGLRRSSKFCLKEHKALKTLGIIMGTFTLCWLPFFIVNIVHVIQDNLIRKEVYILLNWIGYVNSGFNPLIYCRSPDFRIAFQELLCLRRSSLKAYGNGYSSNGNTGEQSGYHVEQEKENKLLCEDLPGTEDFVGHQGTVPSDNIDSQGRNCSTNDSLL

[36] = molecular target: Muscarinic acetylcholine receptor M2 (Homo sapiens, UniProt P08172); test: Displacement of [3H]QNB from muscarinic M2 receptor
[37] = molecular target: Beta-1 adrenergic receptor (Homo sapiens, UniProt P08588); test: Displacement of [125I]pindolol from adrenergic beta-1 receptor
D(1B) dopamine receptor = D(1B) dopamine receptor (Homo sapiens, UniProt P21918); test: Displacement of radiolabeled SKF-38393 from dopamine D5 receptor
Chain of D(1B) dopamine receptor (P21918 whole entry): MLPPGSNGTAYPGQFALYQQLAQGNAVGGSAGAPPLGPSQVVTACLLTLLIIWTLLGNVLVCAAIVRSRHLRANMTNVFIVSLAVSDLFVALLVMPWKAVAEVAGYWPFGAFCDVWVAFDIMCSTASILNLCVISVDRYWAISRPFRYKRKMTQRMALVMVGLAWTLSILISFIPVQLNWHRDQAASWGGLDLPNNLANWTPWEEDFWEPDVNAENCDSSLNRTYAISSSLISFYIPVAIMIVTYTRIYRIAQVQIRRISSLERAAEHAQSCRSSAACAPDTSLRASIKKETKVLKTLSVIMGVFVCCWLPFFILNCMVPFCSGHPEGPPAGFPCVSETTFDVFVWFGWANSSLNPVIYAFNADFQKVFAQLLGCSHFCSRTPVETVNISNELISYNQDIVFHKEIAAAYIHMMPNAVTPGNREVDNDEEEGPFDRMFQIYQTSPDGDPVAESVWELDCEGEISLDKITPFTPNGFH

Histamine H3 receptor = Histamine H3 receptor (Homo sapiens, UniProt Q9Y5N1); test: Binding affinity to histamine H3 receptor

Ki [1]: > 10 µM | Ki [2]: > 10 µM | Ki [3]: > 10 µM | Ki [4]: > 10 µM | Ki (D(3) dopamine receptor): > 10 µM | Ki [5]: > 10 µM | Ki [6]: > 10 µM | Ki [7]: > 10 µM | Ki (D(4) dopamine receptor): > 10 µM | Ki [8]: > 10 µM | Ki [9]: > 10 µM | Ki [10]: > 10 µM | Ki [11]: > 10 µM | Ki (D(2) dopamine receptor): > 10 µM | Ki [12]: > 10 µM | Ki [13]: > 10 µM | Ki [14]: > 10 µM | Ki [15]: > 10 µM | Ki [16]: > 10 µM | Ki [17]: > 10 µM | Ki (Histamine H4 receptor): > 10 µM | Ki [18]: > 10 µM | Ki (D(1A) dopamine receptor): > 10 µM | Ki [19]: > 10 µM | Ki [20]: > 10 µM | Ki [21]: > 10 µM | Ki (Histamine H1 receptor): > 10 µM | Ki [22]: > 10 µM | IC50 [23]: 0.036 nM | Ki [24]: > 10 µM | Ki (Mu-type opioid receptor): > 10 µM | Ki [25]: > 10 µM | Ki [26]: > 10 µM | Ki [27]: > 10 µM | logD [28]: 2.18 | Ki [29]: > 10 µM | Ki [30]: > 10 µM | Ki [31]: > 10 µM | Ki [32]: > 10 µM | Ki [33]: > 10 µM | Ki (Histamine H2 receptor): > 10 µM | Ki [34]: > 10 µM | Ki [35]: > 10 µM | Ki [36]: > 10 µM | Ki [37]: > 10 µM | Ki (D(1B) dopamine receptor): > 10 µM | Ki (Histamine H3 receptor): > 10 µM
Compound: N#Cc1cc(F)cc(C#Cc2csc(CF)n2)c1

IC50 [23]: 0.48 nM
Compound: FCc1nc(C#Cc2cccc(F)c2)cs1

IC50 [23]: 0.52 nM
Compound: COc1cccc(C#Cc2csc(CF)n2)c1
